pIC50: −log10 of the molar value. Like-named read-outs stand apart in the source and are kept apart here.
Experiments:
[1] = Partition coefficient by gradient HPLC; format: physicochemical
[2] = test system: T. gondii RH-dTom tachyzoites; assay: In vivo T. gondii survival study; parameters: species or system Swiss Webster CFW mice; settings: lethal dose of T. gondii strain RH tachyzoites
[3] = Kinetic aqueous solubility by nephelometry; format: physicochemical; settings: pH 6.5 phosphate buffer; 30 min at room temperature; 1% DMSO
[4] = test system: five mammalian cell lines (HFF, HEK293, HC04, RAJI, NR-9456); assay: Cytotoxicity across five mammalian cell lines / in vitro therapeutic index; format: cell-based; settings: at the concentrations tested
[5] = test system: Salmonella typhimurium (TA100 strain); assay: Bacterial reverse mutation; format: cell-based; settings: for Ames Assay (TA100): 3x the averaged T. gondii IC50, 48 replicates, point mutagenicity
[6] = test system: T. gondii RH-dTom tachyzoites in pretreated HFF cells; assay: Host cell pre-treatment assay; format: cell-based, Toxoplasma gondii; settings: HFF cells exposed to 10 μM for 24 h, washed, then infected with RH-dTom
Outline: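 HFF seeded at 20,000 cells/well in D10 and grown to confluence. Treated with 10 μM test compound for 24 h, then washed three times with D10 media. Infected with 2,000 RH-dTom (red fluorescent dTomato) tachyzoites. Parasite growth read by fluorescence at day 5 (methods) or day 4 (figure legend) post-infection. Run in triplicate.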

[7] = test system: murine-derived macrophage (NR-9456); assay: Cell toxicity assay; format: cell-based; settings: read-out: NR-9456 IC50, 24 h
Outline: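 Bone marrow-derived murine macrophages kept in D10 (DMEM, 10% heat-inactivated bovine serum, 2 mM L-glutamine, penicillin/streptomycin, 20% Medium 199, gentamicin) at 37°C, 5% CO2. Grown to confluence in 96-well plates, then exposed to test compound at 0 to 100 μM for 24 h. Alamar blue added for 4 h, and fluorescence read for IC50.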

[8] = Metabolic stability in mouse liver microsomes; format: in vitro ADME; settings: for CLint, in vitro / T1/2: 1 μM, 0.4 mg/mL protein
[9] = Metabolic stability in human liver microsomes; format: in vitro ADME; settings: for CLint, in vitro / T1/2: 1 μM, 0.4 mg/mL protein
B lymphocyte (RAJI) = settings: read-out: RAJI IC50; cytotoxicity; ref Guigemende 2010; cited from earlier work
human albumin column = human albumin column (Homo sapiens, UniProt P02768); assay: Chromatography-based protein binding; format: in vitro ADME; settings: plasma protein binding estimated using a chromatographic method
[10] = test system: Human foreskin fibroblast (HFF); settings: read-out: HFF IC50; cytotoxicity; ref Guigemende 2010; cited from earlier work
hepatocytes (HC04) = settings: read-out: HC04 IC50; cytotoxicity; ref Guigemende 2010; cited from earlier work
kidney (HEK293) = settings: read-out: HEK293 IC50; cytotoxicity; ref Guigemende 2010; cited from earlier work
T. gondii PRU-dTom = assay: T. gondii PRU-dTom; format: cell-based; settings: Toxoplasma gondii, 120 h, read-out: T. gondii PRU-dTom IC50
Outline: (§1)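 Confluent HFF (20,000 cells/well, D10, 37°C, 5% CO2) infected with 2,000 dTomato-expressing tachyzoites (type I RH or type II PRU). Invasion allowed for 12 h, then media replaced. Test compound added at 0 to 100 μM in duplicate. Parasite fluorescence read at day 5 post-infection for IC50.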

T. gondii = T. gondii inhibition in vitro; format: cell-based, Toxoplasma gondii
Outline: as §1

[11] = cytotoxicity, 0 to 100 μM, Alamar blue

Sequence of human albumin column (P02768 25-609): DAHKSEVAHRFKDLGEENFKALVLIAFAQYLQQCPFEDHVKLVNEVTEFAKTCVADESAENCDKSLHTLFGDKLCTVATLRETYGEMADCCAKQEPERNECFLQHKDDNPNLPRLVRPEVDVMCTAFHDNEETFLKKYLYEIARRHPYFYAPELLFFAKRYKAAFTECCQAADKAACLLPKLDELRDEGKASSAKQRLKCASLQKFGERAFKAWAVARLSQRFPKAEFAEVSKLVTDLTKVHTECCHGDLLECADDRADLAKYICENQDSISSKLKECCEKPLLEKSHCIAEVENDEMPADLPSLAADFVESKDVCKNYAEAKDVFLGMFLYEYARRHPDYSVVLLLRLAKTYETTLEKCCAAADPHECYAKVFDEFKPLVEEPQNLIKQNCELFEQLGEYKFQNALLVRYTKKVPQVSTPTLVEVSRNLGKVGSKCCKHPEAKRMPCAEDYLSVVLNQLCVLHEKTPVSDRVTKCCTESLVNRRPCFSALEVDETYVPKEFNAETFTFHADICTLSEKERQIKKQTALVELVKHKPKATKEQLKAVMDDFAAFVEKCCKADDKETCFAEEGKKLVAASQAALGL

SMILES	gLogD (pH 7.4) [1]	Sol6.5 kinetic solubility [3]	Cell lines whose growth was inhibited [4]	Ames Assay (TA100) [5]	Decrease of T. gondii growth after host cell pre-treatment [6]	pIC50 [7, 11]	CLint, in vitro [8]	T1/2 [8]	Predicted EH (hepatic extraction ratio) [9]	CLint, in vitro [9]	T1/2 [9]	pIC50 (B lymphocyte (RAJI))	cPPB (% bound) (human albumin column)	pIC50 [10]	pIC50 (hepatocytes (HC04))	pIC50 (kidney (HEK293))	other results
CCOc1ccc(/C=C/c2nc(=O)c3ccccc3o2)cc1 [KG3]	2.8	1.2 to 2.2 µg/mL	did not inhibit the growth of any of the five cell lines	Negative	21%	< 4.00	>886 μL/min/mg protein	<2 min	0.88	129 μL/min/mg protein	9 min	< 4.40	99 % bound	< 4.40	< 4.40	< 4.40	Mice spared (survival) ([2]; 20 mg/kg IP twice daily): 33%
CC(C)(C)c1cc(C2C(C#N)=C(N)OC3=C2C(=O)CCC3)cc(C(C)(C)C)c1O (stereo not drawn) [KG7]	3.9	3.1 to 6.3 µg/mL	2/5	Negative	no effect	< 4.00	>886 μL/min/mg protein	<2 min	0.97	746 μL/min/mg protein	2 min	5.52	93 % bound	< 4.44	5.52	< 4.44	Effect on S. typhimurium growth in Ames assay ([5]; TA100 strain): appeared to inhibit S. typhimurium growth; Predicted EH (hepatic extraction ratio) [8]: >0.94
CC(C)(C)c1cc(/N=N/C(=O)c2ccncc2)cc(C(C)(C)C)c1O [KG8]	3.9	3.1 to 6.3 µg/mL	2/5	Negative	no effect	< 4.00	180 μL/min/mg protein	10 min	0.6	37 μL/min/mg protein	47 min	6.17	>99.5 % bound	< 4.55	< 4.55	6.01	
CCc1nc(N)nc(N)c1-c1ccc(Cl)cc1 [Pyrimethamine, reference compound]												< 4.00		< 4.00	< 4.00	< 4.00	pIC50 (T. gondii PRU-dTom): 6.10; Mice spared (survival) ([2]; 21 mg/kg): 100%; pIC50 ([7]; Mus musculus, Macrophage): < 4.00; pIC50 (T. gondii; Toxoplasma gondii, read-out: T. gondii IC50 in vitro): 5.82 to 6.60
NNC(=O)c1ccncc1 [isoniazid]																	Efficacy against Toxoplasma gondii in vitro (T. gondii; data not shown): no efficacy

Reference: publication PMC5809185 (Parasitology international, 2018)
